Data reported in ChEMBL document CHEMBL4251707, “Stereochemical Structure Activity Relationship Studies (S-SAR) of Tetrahydrolipstatin” (ACS Med Chem Lett, 2018).
pIC50: −log10 of the molar value.

How the values were obtained:
Assay type in all cases: cell-based
[1] = tested on: MDA-MB-231; assay: Cytotoxicity against human MDA-MB-231 cells assessed as reduction in cell viability after 72 hrs by MTT assay; settings: MDA-MB-231, 72 h
In short: (§1)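 Cells plated at 5 × 10^3 cell/well and grown 12 to 16 h, then exposed to compound for 72 h over 0.1 nM to 100 μM, with untreated wells as controls. Viability was read by MTT as absorbance at 570 nm.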

[2] = tested on: NCI-H460; assay: Cytotoxicity against human H460 cells assessed as reduction in cell viability after 72 hrs by MTT assay; settings: NCI-H460, 72 h; in short: as §1
[3] = tested on: MCF7; assay: Cytotoxicity against human MCF7 cells assessed as reduction in cell viability after 72 hrs by MTT assay; settings: MCF7, 72 h; in short: as §1
[4] = tested on: MDA-MB-231; assay: Cytotoxicity against human MDA-MB-231 cells assessed as reduction in cell viability

Compound	pIC50 [1]	pIC50 [2]	pIC50 [3]	pIC50 [4]
CCCCCCCCCCC[C@@H](C[C@H]1OC(=O)[C@@H]1CCCCCC)OC(=O)[C@@H](CC(C)C)NC=O	< 4.00	< 4.00	< 4.00	–
CCCCCCCCCCC[C@H](C[C@H]1OC(=O)[C@@H]1CCCCCC)OC(=O)[C@H](CC(C)C)NC=O	< 4.00	< 4.00	< 4.00	–
CCCCCCCCCCC[C@H](C[C@@H]1OC(=O)[C@H]1CCCCCC)OC(=O)[C@H](CC(C)C)NC=O	< 4.00	< 4.00	< 4.00	–
CCCCCCCCCCC[C@@H](C[C@H]1OC(=O)[C@@H]1CCCCCC)OC(=O)[C@H](CC(C)C)NC=O	< 4.00	< 4.00	< 4.00	–
CCCCCCCCCCC[C@H](C[C@H]1OC(=O)[C@@H]1CCCCCC)OC(=O)[C@@H](CC(C)C)NC=O	< 4.00	< 4.00	< 4.00	–
CCCCCCCCCCC[C@@H](C[C@@H]1OC(=O)[C@H]1CCCCCC)OC(=O)[C@@H](CC(C)C)NC=O	< 4.00	< 4.00	< 4.00	–
CCCCCCCCCCC[C@H](C[C@@H]1OC(=O)[C@H]1CCCCCC)OC(=O)[C@@H](CC(C)C)NC=O	< 4.00	< 4.00	< 4.00	–
CC[C@@]1(O)C(=O)OCc2c1cc1n(c2=O)Cc2cc3ccccc3nc2-1 [CAMPTOTHECIN]	6.27	6.96	6.80	–
CCCCCCCCCCC[C@@H](C[C@@H]1OC(=O)[C@H]1CCCCCC)OC(=O)[C@H](CC(C)C)NC=O [ORLISTAT]	< 4.00	< 4.00	< 4.00	4.89
